Screens from PubChem.
An excerpt weighted towards active compounds, which were near 11% of everything screened.
L major viab = Leishmania major promastigote growth inhibition; Leishmania major promastigotes, resazurin fluorescence viability; inhibition, % at 10 µM; 200,000 compounds, 9% hits; AID 1063;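 note: promastigotes grown with compound for 44 hours at 28 °C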
WT yeast gro inh = growth inhibition of WT yeast, mitochondrial fusion screen | mitochondrial fusion phenotypic screen, WT strain | inhibition, % at 10 µM | 190,000 compounds, 2.1% hits | AID 1362; in the data active = inhibition above about 58%; tested in S. cerevisiae
Diaphorase act = activates diaphorase or chemically reduces, flagging diaphorase assay artifacts; Diaphorase/resazurin coupled assay, resorufin fluorescence, 16 min; active compounds read high; 1 = vehicle wells, 0 = NADH-free wells; activation factor at 20 µM; 190,000 compounds, 0.005% hits; AID 1229;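 active = diaphorase activity raised at least twofold by the compound at 20 µM; inactive = activation factor below 2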
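Assay system: bacterial diaphorase enzyme (C. kluyveri) / Input: enzyme 0.07 U/mL final / Medium: 50 mM HEPES pH 7.4 with 4.542 mM MgCl2, 0.005% Tween 20 / Doses: single compound dose of 20 µM, 1% DMSO final / Incubation: 16 min enzyme reaction, ambient temperature / Signal: fluorescence, excitation 544 nm and emission 590 nm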
G6PDH counter = L. mesenteroides G6PDH inhibition counter-screen. 200,000 compounds, 0.12% hits. Purified L. mesenteroides G6PDH, diaphorase/resazurin coupled fluorescence, 45 min. inhibition, % at 5 µM. AID 1020
Diaphorase inh = counter-screen for diaphorase-based assays: diaphorase inhibitors and chemical oxidizers. AID 1217. inhibition, % at 20 µM. diaphorase resazurin-to-resorufin fluorescence, NADH, 16 min; bacterial (C. kluyveri) enzyme, not human. 190,000 compounds, 0.69% hits;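 active = primary screen inhibition at 20 µM above a set limit, cut at about 50% in these data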
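controls = No-NADH positive control and DMSO neutral control | system = Clostridium kluyveri diaphorase enzyme | timing = reaction incubation of 16 min at room temperature | signal = resorufin fluorescence 544/590 nm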
Hits are given with their value; – = inactive. Cut-off read from the data, not from the text of the source, unless noted: active = inhibition above about 50%; inactive = the rest.

SMILES	L major viab	WT yeast gro inh	Diaphorase act	G6PDH counter	Diaphorase inh
O=C(NCc1ccccc1)c1ccc(S(=O)(=O)N2CCCc3ccccc32)cc1	–	–	–	–	–
CCOC(=O)CSc1nnc(CNC(=O)c2ccc(OC)cc2)n1Cc1ccccc1	–	–	–	–	–
NS(=O)(=O)c1ccc(N2N=C(c3ccccc3)CC2c2ccccc2)cc1 (configuration not stated)	–	71.9	–	–	–
COc1ccc(-c2[nH]ncc2CN2CCCC(C(=O)c3cccc(OC)c3)C2)cc1 (configuration not stated)	–	–	–	–	–
CCN1CCCC1CNCc1cccc(OC)c1OCc1ccccc1F (configuration not stated)	100	–	–	–	–
C/C(=N\NC(=O)Cn1c(-c2ccccn2)nc2ccccc21)c1ccccc1	68	–	–	–	–
OCC1(Cc2ccccc2)CCN(Cc2cccc(F)c2F)CC1	–	–	–	–	–
Cc1ccc(O)c(C(=O)/C=C/c2ccc3c(c2)OCCCO3)c1	–	60.8	–	–	–
COc1ccc(/C=C/c2c([N+](=O)[O-])c(=O)n(C)c(=O)n2C)cc1O	90	–	–	–	–
CC1CN(C(NC(=O)c2ccccc2)C(Cl)(Cl)Cl)CC(C)O1 (configuration not stated)	–	–	–	–	–
CC(C)(C)c1ccc(S(=O)(=O)N2CCN(CCC#N)CC2)cc1	56	–	–	–	–
CC(C)N(C(=S)NCc1ccccc1)C(C)C	–	–	–	–	–
Cc1ccc2c(c1)C1C=CCC1C(C(=O)O)N2 (configuration not stated)	–	–	–	–	63.0
Cc1ccc(NC2=C(Cl)C(=O)OC2OC(C)C)c(C)c1 (configuration not stated)	–	–	–	–	–
Cc1ccc(/C=C/C(=O)Nc2ccccc2C(N)=O)cc1	–	–	–	–	–
COc1cc2c(cc1NC(=O)Nc1ccc(F)cc1)oc1ccccc12	–	–	–	–	–
COc1ccccc1N1CCN(c2nc(C)nc3c2oc2ccccc23)CC1	–	74.6	–	–	–
CCOc1ccccc1C(=O)N/N=C/c1cccc2cccnc12	–	–	–	–	–
O=C(OC1CCN(c2ncc(C(F)(F)F)cc2Cl)CC1)c1ccccc1	–	64.4	–	–	–
O=C(CSc1nc2c(c(=O)n1-c1ccccc1)SCC2)N1CCOCC1	–	–	–	–	–
O=C(CSc1ccccc1C(=O)NCc1ccccc1)NC1CCCCCCC1	–	–	–	–	–
CS(=O)(=O)N(CC(=O)N1CCCC1)c1cccc(Cl)c1	–	–	–	–	–
CCN(CCCNC(=O)C1c2ccccc2C(=O)N(CCOC)C1c1ccc(F)cc1)Cc1ccccc1 (configuration not stated)	99.2	–	–	–	–
CCN(CC)CCNC1=NCCn2c1cc1cc(OC)ccc12	95.9	–	–	–	–
CCCCC1(Cc2cccc([N+](=O)[O-])c2)C(=O)N(c2ccccc2)N(c2ccccc2)C1=O	58	–	–	–	–
Cc1cc(C)cc(NC(=S)NCCSc2ccc(Cl)cc2)c1	–	81	–	–	–
